Measurements from different studies.
Target: High affinity nerve growth factor receptor (NTRK1, Homo sapiens, UniProt P04629)

SMILES	effect on	technique	concentration	remaining binding [%]
CNC(=O)[C@@H]1CC[C@@H](n2c(-c3ccc4cnccc4c3)nc3ccc(C(=O)NCc4cccc(C(N)=O)c4)cc32)C1	binding	competition with immobilised ligand	1 µM	92
CCN1CCN(Cc2ccc(C(=O)Nc3ccc(C)c(Oc4ccc5c(c4)CC(=O)N5)c3)cc2C(F)(F)F)CC1	binding	competition with immobilised ligand	1 µM	100
CC(C)(O)c1cncc(-c2nc3ccc(F)cc3n2C2CC2)c1	cell-free assay	competition with immobilised ligand	1 µM	100
CN(CCCC(F)(F)F)c1nccc(-c2cnn3ncccc23)n1	binding		1 µM	100
CN1CCN(c2ccc(Nc3nccc(-c4ccccc4)n3)cc2C(F)(F)F)CC1	binding		10 µM	9.2
CN(C)c1nccc(-c2cnc3ncccn23)n1	binding		1 µM	72
CN(c1ccnc(CNc2nc(Nc3ccc4c(c3)CC(=O)N4)ncc2C(F)(F)F)n1)S(C)(=O)=O	cell-free assay	competition with immobilised ligand	1 µM	10
CN(C)c1ncc(F)c(-c2cnn3ncccc23)n1	binding		1 µM	97
Cc1nc(N2CC[C@@H](O)C2)ncc1-c1cc(C(F)(F)F)cc2[nH]ncc12	cell-free assay	competition with immobilised ligand	1 µM	56
Nc1ncc2c(n1)-c1c([nH]c3ccc(C#CC4CC4)cc13)CCCC2	binding	competition with immobilised ligand	1 µM	69
C[C@@H]1CCN(c2nccc(-c3cnn4ncccc34)n2)C1	binding		1 µM	61
COc1cnc(Nc2cccc(S(N)(=O)=O)c2)nc1N1CCN(c2ccccc2)C(=O)C1	binding	competition with immobilised ligand	1 µM	100
N[C@@H]1CCN(c2nccc(-c3cnn4ncccc34)n2)C1	binding		1 µM	93
NS(=O)(=O)c1cc(NC(=O)Cc2ccccc2)ccc1Oc1cccc(Cl)c1	cell-free assay	competition with immobilised ligand	1 µM	73
Cc1cnc(Nc2ccc(C(=O)N3CCC(N4CCCC4)CC3)cc2)nc1-c1cc2ccccc2s1	binding	competition with immobilised ligand	1 µM	0.3
N#CC1(c2ccccn2)CCN(Cc2cc(C(=O)N3CCCC3)c(=O)n3ccccc23)CC1	cell-free assay	competition with immobilised ligand	1 µM	100
O=C(Nc1c[nH]nc1C(=O)NC1CCNCC1)c1cc(F)cc(F)c1	binding	competition with immobilised ligand	1 µM	100
Cc1cnn2ncc(-c3ccnc(N(C)C)n3)c2c1	binding		1 µM	80
Cc1nccc(COC(=O)N2C[C@@H]3[C@@H](CNC(=O)c4ccc5[nH]nnc5c4)[C@@H]3C2)n1	cell-free assay	competition with immobilised ligand	1 µM	94
O=C(c1ccc(Nc2ncc(Cl)c(-c3cc4ccccc4s3)n2)cc1)N1CCC(N2CCCC2)CC1	binding	competition with immobilised ligand	1 µM	1.4
c1cncc(-c2cccc(Nc3nccc(NC4CCCCC4)n3)c2)c1	binding	competition with immobilised ligand	10 µM	5.3
N#Cc1ccccc1CSc1nnc2c(n1)[nH]c1ccccc12	binding	competition with immobilised ligand	10 µM	98
O=C(c1ccc(Nc2nccc(-c3cc4ccccc4s3)n2)cc1)N1CCC(N2CCCC2)CC1	binding	competition with immobilised ligand	1 µM	25
O=C(NCCCC1CCCCC1)c1ccc(CNC(=O)c2cnn(-c3ccccc3)c2C(F)(F)F)cc1	cell-free assay	competition with immobilised ligand	0.1 µM	100
